Source: PubChem
An excerpt weighted towards active compounds, which were near 1.8% of everything screened.
CHRM4 agonist – agonists of human muscarinic M4 receptor (CHRM4); P08173; CHO-K1 hM4/Gqi5, Fluo-8 calcium fluorescence; vehicle 0%, full acetylcholine response 100%; hit rate 0.14% among 360,000; activation, % at 3 µM;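 active means activation above the run mean over all test wells plus 3 SD, cut at about 32% in these data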;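 further: peak over basal fluorescence ratio per well then scaled between controls; 0% = DMSO wells and 100% = acetylcholine at EC100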
Target sequence (P08173 whole entry, looked up): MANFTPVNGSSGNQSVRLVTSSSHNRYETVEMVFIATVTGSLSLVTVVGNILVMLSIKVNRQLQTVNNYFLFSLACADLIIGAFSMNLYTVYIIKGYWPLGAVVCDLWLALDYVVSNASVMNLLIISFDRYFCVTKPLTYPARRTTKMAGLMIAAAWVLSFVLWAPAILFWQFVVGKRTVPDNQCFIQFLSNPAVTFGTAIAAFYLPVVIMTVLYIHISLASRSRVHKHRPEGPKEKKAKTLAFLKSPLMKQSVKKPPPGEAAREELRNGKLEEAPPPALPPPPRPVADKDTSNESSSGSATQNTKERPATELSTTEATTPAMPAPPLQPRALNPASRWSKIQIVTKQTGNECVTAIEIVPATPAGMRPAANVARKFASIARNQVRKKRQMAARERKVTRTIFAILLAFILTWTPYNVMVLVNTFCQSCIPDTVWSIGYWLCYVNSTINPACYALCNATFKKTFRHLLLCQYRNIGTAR
CHRM5 antagonist – CHRM5 antagonism in calcium assay | AID 624040 | inhibition, % at 3 µM | P08912 | hit rate 0.59% among 360,000 | CHO-hM5 cells, Fluo-8 calcium fluorescence, ACh EC80;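 active means inhibition above a per-plate cutoff, the mean of that plate's test compounds plus 3 SD, cut at about 27% in these data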;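 further: 0% = acetylcholine EC80 with DMSO and 100% = DMSO without agonist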
CHRM5 PAM – potentiates acetylcholine response at human M5 receptor. CHO-K1 hM5, Fluo-8 calcium, ACh EC20 PAM; 0% = ACh EC20, 100% = ACh EC100. activation, % at 3 µM. hit rate 0.3% among 360,000;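 active means activation above the run cutoff, the mean activation of all test compounds plus 3 SD, cut at about 18% in these data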
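system = human M5 receptor in CHO-K1 cells | reagent = EC20 acetylcholine as agonist stimulus | compound dosing = single-point, 3 µM nominal | incubation = Fluo-8 loading 80 min at 37 °C plus 30 min room temperature | detection = Fluo-8 calcium dye fluorescence, kinetic read | benchmarks = low control EC20 acetylcholine (0%), high control EC100 acetylcholine (100%)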
M4 antag – CHRM4 antagonism in calcium assay | AID 624125 | CHO-hM4 cells, ACh EC80, Fluo-8 calcium fluorescence | inhibition, % at 3 µM | P08173 | hit rate 0.73% among 360,000;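 active means inhibition above its plate's cutoff, the mean inhibition of sample wells plus 3 SD, cut at about 27% in these data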;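 further: 0% = acetylcholine EC80 with DMSO and 100% = DMSO without agonist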
CHRM5 agonist – agonists of human muscarinic M5 receptor (CHRM5); CHO-K1 hM5 cells, Fluo-8 calcium fluorescence; 0% DMSO wells, 100% maximal acetylcholine response; P08912; activation, % at 3 µM; hit rate 0.19% among 360,000;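 active means activation above the run's mean over test compounds plus 3 SD, cut at about 23% in these data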;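 further: signal is peak over basal fluorescence ratio across the kinetic read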
CHRM4 PAM – positive allosteric modulators of human muscarinic M4 receptor; hit rate 0.4% among 360,000; CHO-K1 hM4/Gqi5, Fluo-8 calcium fluorescence, ACh EC20; 0% = ACh EC20, 100% = maximal ACh; activation, % at 3 µM; P08173;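 active means activation above its plate's cutoff, the mean activation of sample wells plus 3 SD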
An asterisk follows results filed as active.

SMILES	CHRM4 agonist	CHRM5 antagonist	CHRM5 PAM	M4 antag	CHRM5 agonist	CHRM4 PAM
Cc1nn(Cc2c(Cl)cccc2Cl)c(C)c1NC(=O)CCCn1nc(C)c([N+](=O)[O-])c1C	6	4	-7	-1	-2	-5
O=C(Nc1nc2ccc(S(=O)(=O)N3CCCCC3)cc2s1)C1CCCO1 (centres undefined)	3	4	0	12	2	34*
O=C(NN=Cc1c(O)ccc2ccccc12)c1ccc2c(c1)OCO2	3	-4	10	-8	5	23*
Cc1ccc(NS(=O)(=O)c2ccc(Cl)c(C(=O)Nc3ccccc3-c3nc4ccccc4[nH]3)c2)cc1C	1	12	-6	-1	-2	0
CO[C@@H]1CN(C)C(=O)c2cc(NC(=O)NC3CCCCC3)ccc2OC[C@@H](C)N(CCc2ccccc2)C[C@@H]1C	1	9	-2	-12	-6	-1
CC1=[N+](C)N(c2ccccc2)C(=O)C1N=C/C=C/c1ccccc1 (centres undefined)	2	25	-31	58*	-19	-15
Cc1ccc(S(=O)(=O)N2CCC(C(=O)NCCCN3CCCC3=O)CC2)cc1	0	21	-2	-4	0	1
C=CCN(C)CC/C=C1\c2ccccc2CSc2ccccc21	3	62*	-43	52*	-14	-17
CCCn1c2ccc(C)cc2c2n[nH]c(=S)nc21	0	8	5	-3	-4	0
Cc1ccc(C)c(N2CCN(C(=O)c3cn(C)c4ccc(S(=O)(=O)N(C)C)cc4c3=O)CC2)c1	1	13	-19	95*	-3	-15
O=C1/C(=C\c2ccc(Cl)c(Cl)c2)CN(C(=O)CCN2CCOCC2)C/C1=C/c1ccc(Cl)c(Cl)c1	6	17	-1	43*	8	-7
Cc1cc(C(=O)N/N=C2/CC(C)CC(C)(C)C2)c(C)o1 (centres undefined)	0	-9	-4	-4	-1	26*
COC(=O)[C@@]12C[C@@H](CC(=O)N3CCC(c4ccccc4)CC3)C(=O)N(Cc3ccc4c(c3)OCO4)C1=CCC(C)(C)C2	1	-1	1	15	-2	-4
Cc1sc2nc(C3CC3)nc(N3CCN(C(=O)c4ccccc4F)CC3)c2c1C	3	9	3	5	-5	-4
CCOc1ccc(S(=O)(=O)Nc2cccc(C(=O)N3CC(C)OC(C)C3)c2)cc1 (centres undefined)	2	-3	-1	4	7	-5
NS(=O)(=O)c1ccc(NC(=O)CCC(=O)c2ccc(Cl)s2)cc1	0	0	5	-9	-3	24*
COc1ccc(O)cc1CN1CCN(c2ncc(Cc3ccccc3)cn2)CC1	9	-2	-11	-8	-6	-7
O=C(OCC(=O)N1CCCC1=O)c1cccc(S(=O)(=O)N2CCOCC2)c1	1	-2	32*	-6	6	9
CCN(c1ccccc1)S(=O)(=O)c1ccc(OC)c(NC(=O)c2ccc(=O)[nH]c2)c1	2	19	0	-4	-2	7
CCOC(=O)N1CCC(N(CCN(C)C)C(=S)Nc2ccccc2OCC)CC1	1	2	38*	7	-5	-18
NCCCCCc1nnc(SCc2ccc(Cl)c(Cl)c2)o1	3	36*	-19	67*	-7	-31
O=C(NC1CC1)[C@@H]1CSC2c3ccccc3C(=O)N21 (some centres undefined)	1	-7	0	-10	-4	5
CC(Sc1ccc(Cl)cc1)C(=O)Nc1ccc(S(=O)(=O)N2CCOCC2)cc1 (centres undefined)	26	6	7	-4	39*	-7
COc1cccc(-c2sc3ccccc3c2-c2ccc(OCCN(C)C)cc2)c1	9	22	-15	47*	-7	2
Cc1[nH]n(-c2ccccc2)c(=O)c1/C=N/NC(=O)c1ccc(O)cc1O	-2	13	-5	-1	-3	2
SMILES	CHRM4 agonist	CHRM5 antagonist	CHRM5 PAM	M4 antag	CHRM5 agonist	CHRM4 PAM
COc1ccc(CC(=O)Nc2cccc(S(=O)(=O)N3CCOCC3)c2)cc1OC	10	8	-8	-2	7	0
Cn1c(SCC(=O)NNC(=O)c2ccccc2Br)nnc1C(F)(F)F	1	5	3	-10	1	16
Cc1ccc(C(=O)c2c(C)oc3c2C(=O)C(=O)c2ccccc2-3)cc1	6	12	-8	7	-5	-7
O=C(Nc1ccccc1C(F)(F)F)N1CCN(C(c2ccccc2)c2ccccc2)CC1	0	30*	-18	35*	-8	-27
CC(=O)Nc1ccc(OCC(O)Cn2c3ccccc3c3ccccc32)c(C)c1 (centres undefined)	26	15	-12	27*	11	-11
O=C(/C=C/c1ccccc1)NC(NC(=S)Nc1cc(Cl)ccc1Cl)C(Cl)(Cl)Cl (centres undefined)	11	51*	-16	15	2	-8
COCOCCn1cc(CN2CCS(=O)(=O)N(Cc3ccc(-c4cccc(N(C)C)c4)cc3)C(C(C)C)C2=O)nn1 (centres undefined)	3	15	-1	3	0	-4
CN(C)CCOC1(Cc2ccc(F)cc2)CCC(C(C)(C)C)CC1 (centres undefined)	13	-22	19*	-10	16	1
Nc1[nH]n2c(=O)cc(-c3ccccc3)nc2c1N=Nc1ccccc1	0	11	0	14	-2	-1
Cc1cc(C)c2c(N)c(C(=O)c3ccccc3)sc2n1	26	-10	5	33*	-3	56*
O=C(NCCC1CCCCN1S(=O)(=O)c1cccs1)C(=O)Nc1cccc(F)c1 (centres undefined)	7	-5	-12	-10	-2	-6
C[C@H]1c2cccc(O)c2C(O)=C2C(=O)[C@]3(O)C(O)=C(C(N)=O)C(=O)[C@@H](N(C)C)[C@@H]3[C@@H](O)[C@@H]21	0	7	-15	8	27*	-3
CC(=O)Oc1ccccc1N1C(=O)c2ccc(C(=O)O)cc2C1=O	2	2	12	31*	-1	28
COc1ccc(N2CCN(CCNS(=O)(=O)c3ccc(C)cc3)CC2)cc1	3	5	0	-17	0	2
Oc1ccccc1/C=N/N1CCCCC1	0	30*	-8	0	5	-3
CCOC(=O)c1ccc(NC(=O)c2ccc(C)c(S(=O)(=O)N3CCOCC3)c2)cc1	18	29*	-16	39*	4	-11
COC(=O)CCCC1=CC2=CC(=O)C(C)(OC(=O)c3cccs3)C(=O)C2=CN1Cc1ccccc1 (centres undefined)	1	9	-3	4	-3	10
CC1=C(C(=O)N(C)C)CC(CC(=O)NCC2CCCCC2)C(=O)N1Cc1ccc(F)cc1 (centres undefined)	0	-5	9	5	1	-2
O=C(Cc1ccc(Cl)cc1Cl)Nc1ccncc1Cl	11	30*	-13	3	3	-6
CC(=O)Nc1ccc(NC(=O)C(C)OC(=O)/C(C#N)=C/c2ccc(N(C)C)cc2)cc1 (centres undefined)	7	61*	-17	1	16	-4
Cc1nc(N)c(Cc2ccc(Cl)cc2Cl)c(N)n1	36*	28*	-17	20	2	-18
